# Test system: monocyte-depleted PBMCs
# Assay: IL-1β secretion assay
# Type: cell-based, human
# Conditions: MD-PBMCs
# In short: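 NK cells, MD-PBMCs, PBMCs or granulocytes (1.5 million/mL) or PBMC+granulocytes (0.75 million/mL each), per donor, exposed 24 h, 48 h or 6 days to 0.05–5 μM test compound diluted from DMSO stock, with DMSO controls. Supernatants kept at −70 °C. IL-1β by sandwich ELISA: HRP detection antibody, acid-stopped substrate, A450 against standards. Detection limit 3 pg/mL; triplicates; ANOVA then t test versus control, p<0.05.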
structure (smiles),measurement,setting,value
"CCC[CH2][Sn][CH2]CCC [DBT, Dibutyltin]",average of the maximum fold increase in IL-β secretion,"24 h, across donors",2.0 fold
same,Interleukin 1 beta secreted,"donor F142, 24 h, 0.05 μM DBT",11284 ± 763 pg/mL
same,fold increase in IL-1β secretion,"donor F142, 24 h, 0.05 μM DBT",1.5 fold
same,fold increase in IL-1β secretion,"donor F142, 24 h, 50 nM DBT",1.5 fold
same,Interleukin 1 beta secreted,"donor F142, 24 h, 0.1 μM DBT",12495 ± 3130 pg/mL
same,fold increase in IL-1β secretion,"donor F142, 24 h, 100 nM DBT",1.6 fold
same,Interleukin 1 beta secreted,"donor F142, 24 h, 0.25 μM DBT",4456 ± 561 pg/mL
same,Interleukin 1 beta secreted,"donor F142, 24 h, 0.5 μM DBT",2637 ± 1438 pg/mL
same,Interleukin 1 beta secreted,"donor F142, 24 h, 1 μM DBT",77 ± 24 pg/mL
same,Interleukin 1 beta secreted,"donor F142, 48 h, 0.05 μM DBT",14932 ± 420 pg/mL
same,Interleukin 1 beta secreted,"donor F142, 48 h, 0.1 μM DBT",15275 ± 650 pg/mL
same,Interleukin 1 beta secreted,"donor F142, 48 h, 0.25 μM DBT",6455 ± 123 pg/mL
same,Interleukin 1 beta secreted,"donor F142, 48 h, 0.5 μM DBT",2604 ± 133 pg/mL
same,Interleukin 1 beta secreted,"donor F142, 48 h, 1 μM DBT",851 ± 54 pg/mL
same,Interleukin 1 beta secreted,"donor F142, 48 h, 2.5 μM DBT",6 ± 27 pg/mL
same,Interleukin 1 beta secreted,"donor F142, 6 day, 0.05 μM DBT",2303 ± 313 pg/mL
same,Interleukin 1 beta secreted,"donor F142, 6 day, 0.1 μM DBT",1606 ± 808 pg/mL
same,Interleukin 1 beta secreted,"donor F142, 6 day, 0.25 μM DBT",560 ± 127 pg/mL
same,Interleukin 1 beta secreted,"donor F142, 6 day, 0.5 μM DBT",270 ± 197 pg/mL
same,Interleukin 1 beta secreted,"donor F142, 6 day, 1 μM DBT",90 ± 100 pg/mL
same,Interleukin 1 beta secreted,"donor F145, 24 h, 0.05 μM DBT",3333 ± 164 pg/mL
same,fold increase in IL-1β secretion,"donor F145, 24 h, 50 nM DBT",1.5 fold
same,Interleukin 1 beta secreted,"donor F145, 24 h, 0.1 μM DBT",2390 ± 497 pg/mL
same,fold increase in IL-1β secretion,"donor F145, 24 h, 100 nM DBT",no increase
same,Interleukin 1 beta secreted,"donor F145, 24 h, 0.25 μM DBT",700 ± 8 pg/mL
same,Interleukin 1 beta secreted,"donor F145, 24 h, 0.5 μM DBT",47 ± 59 pg/mL
same,Interleukin 1 beta secreted,"donor F145, 48 h, 0.05 μM DBT",780 ± 323 pg/mL
same,Interleukin 1 beta secreted,"donor F145, 48 h, 0.1 μM DBT",2232 ± 1035 pg/mL
same,Interleukin 1 beta secreted,"donor F145, 48 h, 0.25 μM DBT",337 ± 347 pg/mL
same,Interleukin 1 beta secreted,"donor F145, 6 day, 0.05 μM DBT",983 ± 248 pg/mL
same,Interleukin 1 beta secreted,"donor F145, 6 day, 0.1 μM DBT",987 ± 577 pg/mL
same,Interleukin 1 beta secreted,"donor F145, 6 day, 0.25 μM DBT",535 ± 16 pg/mL
same,Interleukin 1 beta secreted,"donor F145, 6 day, 0.5 μM DBT",147 ± 55 pg/mL
same,Interleukin 1 beta secreted,"donor F152, 24 h, 0.05 μM DBT",721 ± 36 pg/mL
same,Interleukin 1 beta secreted,"donor F152, 24 h, 0.1 μM DBT",516 ± 26 pg/mL
same,Interleukin 1 beta secreted,"donor F152, 24 h, 0.25 μM DBT",406 ± 29 pg/mL
same,Interleukin 1 beta secreted,"donor F152, 24 h, 0.5 μM DBT",340 ± 57 pg/mL
same,Interleukin 1 beta secreted,"donor F152, 24 h, 1 μM DBT",224 ± 9 pg/mL
same,Interleukin 1 beta secreted,"donor F152, 24 h, 2.5 μM DBT",83 ± 22 pg/mL
same,Interleukin 1 beta secreted,"donor F152, 24 h, 5 μM DBT",19 ± 12 pg/mL
same,Interleukin 1 beta secreted,"donor F152, 48 h, 0.05 μM DBT",563 ± 54 pg/mL
same,Interleukin 1 beta secreted,"donor F152, 48 h, 0.1 μM DBT",495 ± 72 pg/mL
same,Interleukin 1 beta secreted,"donor F152, 48 h, 0.25 μM DBT",607 ± 71 pg/mL
same,Interleukin 1 beta secreted,"donor F152, 48 h, 0.5 μM DBT",703 ± 34 pg/mL
same,Interleukin 1 beta secreted,"donor F152, 48 h, 1 μM DBT",296 ± 56 pg/mL
same,Interleukin 1 beta secreted,"donor F152, 48 h, 2.5 μM DBT",35 ± 38 pg/mL
same,Interleukin 1 beta secreted,"donor F152, 48 h, 5 μM DBT",86 ± 37 pg/mL
same,Interleukin 1 beta secreted,"donor F152, 6 day, 0.05 μM DBT",81 ± 21 pg/mL
same,Interleukin 1 beta secreted,"donor F152, 6 day, 0.1 μM DBT",71 ± 6 pg/mL
same,Interleukin 1 beta secreted,"donor F152, 6 day, 0.25 μM DBT",118 ± 11 pg/mL
same,Interleukin 1 beta secreted,"donor F152, 6 day, 0.5 μM DBT",161 ± 62 pg/mL
same,Interleukin 1 beta secreted,"donor F152, 6 day, 1 μM DBT",41 ± 7 pg/mL
same,Interleukin 1 beta secreted,"donor F152, 6 day, 2.5 μM DBT",20 ± 18 pg/mL
same,Interleukin 1 beta secreted,"donor F152, 6 day, 5 μM DBT",14 ± 1 pg/mL
same,Interleukin 1 beta secreted,"donor F163, 24 h, 0.05 μM DBT",613 ± 57 pg/mL
same,Interleukin 1 beta secreted,"donor F163, 24 h, 0.1 μM DBT",370 ± 13 pg/mL
same,Interleukin 1 beta secreted,"donor F163, 24 h, 0.25 μM DBT",309 ± 15 pg/mL
same,Interleukin 1 beta secreted,"donor F163, 24 h, 0.5 μM DBT",310 ± 16 pg/mL
same,Interleukin 1 beta secreted,"donor F163, 24 h, 1 μM DBT",130 ± 5 pg/mL
same,Interleukin 1 beta secreted,"donor F163, 24 h, 2.5 μM DBT",70 ± 25 pg/mL
same,Interleukin 1 beta secreted,"donor F163, 24 h, 5 μM DBT",86 ± 44 pg/mL
same,Interleukin 1 beta secreted,"donor F163, 48 h, 0.05 μM DBT",607 ± 86 pg/mL
same,Interleukin 1 beta secreted,"donor F163, 48 h, 0.1 μM DBT",342 ± 34 pg/mL
same,Interleukin 1 beta secreted,"donor F163, 48 h, 0.25 μM DBT",547 ± 68 pg/mL
same,Interleukin 1 beta secreted,"donor F163, 48 h, 0.5 μM DBT",677 ± 378 pg/mL
same,Interleukin 1 beta secreted,"donor F163, 48 h, 1 μM DBT",701 ± 111 pg/mL
same,Interleukin 1 beta secreted,"donor F163, 6 day, 0.05 μM DBT",715 ± 87 pg/mL
same,Interleukin 1 beta secreted,"donor F163, 6 day, 0.1 μM DBT",497 ± 75 pg/mL
same,Interleukin 1 beta secreted,"donor F163, 6 day, 0.25 μM DBT",305 ± 36 pg/mL
same,Interleukin 1 beta secreted,"donor F163, 6 day, 0.5 μM DBT",664 ± 70 pg/mL
same,Interleukin 1 beta secreted,"donor F163, 6 day, 1 μM DBT",175 ± 3 pg/mL
same,Interleukin 1 beta secreted,"donor F166, 24 h, 0.05 μM DBT",6772 ± 386 pg/mL
same,fold increase in IL-1β secretion,"donor F166, 24 h, 0.05 μM DBT",3.0 fold
same,Interleukin 1 beta secreted,"donor F166, 24 h, 0.1 μM DBT",5569 ± 527 pg/mL
same,Interleukin 1 beta secreted,"donor F166, 24 h, 0.25 μM DBT",2788 ± 126 pg/mL
same,Interleukin 1 beta secreted,"donor F166, 24 h, 0.5 μM DBT",158 ± 43 pg/mL
same,Interleukin 1 beta secreted,"donor F166, 48 h, 0.05 μM DBT",14662 ± 1044 pg/mL
same,Interleukin 1 beta secreted,"donor F166, 48 h, 0.1 μM DBT",12941 ± 423 pg/mL
same,Interleukin 1 beta secreted,"donor F166, 48 h, 0.25 μM DBT",5307 ± 349 pg/mL
same,Interleukin 1 beta secreted,"donor F166, 48 h, 0.5 μM DBT",924 ± 101 pg/mL
same,Interleukin 1 beta secreted,"donor F166, 48 h, 1 μM DBT",1075 ± 230 pg/mL
same,Interleukin 1 beta secreted,"donor F166, 48 h, 2.5 μM DBT",1981 ± 3260 pg/mL
same,Interleukin 1 beta secreted,"donor F166, 6 day, 0.05 μM DBT",6655 ± 930 pg/mL
same,Interleukin 1 beta secreted,"donor F166, 6 day, 0.1 μM DBT",4959 ± 11 pg/mL

# Reference: PMC5114172 (Journal of applied toxicology : JAT, 2016)
